Laboratory results as given in ChEMBL document CHEMBL2413074, “Structure-based drug design using GPCR homology modeling: toward the discovery of novel selective CysLT2 antagonists” (Eur J Med Chem, 2013).

Legend:
Assay type in all cases: functional, cell-based
[1] = target: T1, Cysteinyl leukotriene receptor 2 (Homo sapiens, UniProt Q9NS75); assay: (§1) Antagonist activity at human recombinant CysLT2 receptor expressed in human HEK293 cells assessed as reduction in LTD4-induced cytosolic free Ca2+ level after 30 mins by fluorescence assay relative to control
T1 sequence (Q9NS75 whole entry): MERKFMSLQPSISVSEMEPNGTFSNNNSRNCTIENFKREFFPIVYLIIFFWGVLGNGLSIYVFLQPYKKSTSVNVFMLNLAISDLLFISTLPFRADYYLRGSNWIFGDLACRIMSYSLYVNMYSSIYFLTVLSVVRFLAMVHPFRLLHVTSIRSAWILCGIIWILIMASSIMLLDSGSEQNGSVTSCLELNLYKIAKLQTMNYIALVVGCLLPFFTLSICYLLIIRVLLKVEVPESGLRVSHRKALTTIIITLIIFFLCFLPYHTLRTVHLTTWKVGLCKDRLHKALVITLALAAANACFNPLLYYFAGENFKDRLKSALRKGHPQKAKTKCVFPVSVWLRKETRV
Outline: (§2)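 HEK293 cells stably transfected with pcDNA3.1(+)-hCysLT2 were grown at 37 °C in 5% CO2 and plated. After 24 h they were preincubated for 30 min in BSS with or without test compound. Cells were then stimulated with LTD4, with ATP as a positive stimulus. [Ca2+]i fluorescence was read at 37 °C (ex 485/em 525 nm). The response was taken as peak minus basal and expressed as % of BSS-only control.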

[2] = target: T2, Cysteinyl leukotriene receptor 2 (Homo sapiens) (UniProt Q9NS75); assay: as §1; outline: as §2
T2 sequence (whole entry): T1 sequence (Q9NS75 whole entry)

[3] = target: T3, Cysteinyl leukotriene receptor 1 (Homo sapiens) (UniProt Q9Y271); assay: Antagonist activity at CysLT1 receptor (unknown origin) expressed in human dU937 cells assessed as reduction in LTD4-induced cytosolic free Ca2+ level at 1 uM after 30 mins by fluorescence assay relative to control
T3 sequence (whole entry): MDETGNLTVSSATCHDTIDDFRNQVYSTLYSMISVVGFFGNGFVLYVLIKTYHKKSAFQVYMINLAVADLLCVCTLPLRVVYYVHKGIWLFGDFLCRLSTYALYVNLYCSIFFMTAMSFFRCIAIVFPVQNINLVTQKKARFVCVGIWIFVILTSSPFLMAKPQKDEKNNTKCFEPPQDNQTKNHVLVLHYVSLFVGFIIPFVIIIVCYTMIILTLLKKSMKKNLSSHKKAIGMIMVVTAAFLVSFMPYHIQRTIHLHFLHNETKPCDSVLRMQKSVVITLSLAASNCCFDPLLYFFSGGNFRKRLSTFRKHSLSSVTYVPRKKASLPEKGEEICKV

[4] = target: T2, Cysteinyl leukotriene receptor 2 (Homo sapiens); assay: Antagonist activity at human recombinant CysLT2 receptor expressed in human HEK293 cells assessed as reduction in LTD4-induced cytosolic free Ca2+ level at 1 uM after 30 mins by fluorescence assay relative to control
Outline: as §2, with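 “stimulus.” for “stimulus. [Ca2+]i fluorescence was read at 37 °C (ex 485/em 525 nm).”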

IC50 [1] [µM] | Activity [2] | Imax [2] [%] | inhibition [3] [%] | inhibition [4] [%] | SMILES
 |  |  |  | 10.4 | N#CCOc1cc(C(=O)O)ccc1C(=O)/C=C/c1ccc(OCCCCOc2ccc(Cl)cc2)cc1
7.5 | Dose-dependent effect | 72.8 | 7 | 44 | O=C(O)COc1ccc(C(=O)O)cc1C(=O)/C=C/c1ccc(OCCCCOc2ccc(Cl)cc2)cc1

The next lines start with the compound.

SMILES | IC50 [1] [µM] | Activity [2] | Imax [2] [%] | inhibition [3] [%] | inhibition [4] [%]
CCCCCCCCCCCCOc1cccc(/C=C/C(=O)c2cc(C(=O)O)ccc2OCC(=O)O)c1 | 0.25 | Dose-dependent effect | 80.5 | 4.8 | 70.5
CCCCCCCCCCCCOc1ccc(/C=C/C(=O)c2ccc(C(=O)O)cc2OCC(=O)O)cc1 |  |  |  | 10.6 | 
CCCCCCCCCCCCOc1ccc(/C=C/C(=O)c2cc(C(=O)O)ccc2OCC(=O)O)cc1 |  |  |  | 35.7 | 
CCCCCCCCOc1ccc(/C=C/C(=O)c2ccc(C(=O)O)cc2OCC(=O)O)cc1 |  |  |  | 8.6 | 
